Results published in ChEMBL document CHEMBL1151448, “Comparative antianaerobic activities of doripenem determined by MIC and time-kill analysis” (2008).

Assays:
Assay type in all cases: functional
[1] = test system: Bacteroides fragilis; assay: Antimicrobial activity against beta lactamase-positive Bacteroides fragilis isolated from intra-abdominal infection and pelvic inflammatory disease patients after 48 hrs by agar dilution method
Method in brief: (§1)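 CLSI agar dilution on brucella blood agar supplemented with laked sheep blood, hemin and vitamin K. Inocula of about 1 × 10^5 CFU/spot were applied by Steers replicator, and plates were incubated 48 h at 35°C in an anaerobic glove box. MIC was the concentration giving marked growth reduction versus the anaerobic control plate. QC strains were included each run, and β-lactamase was detected by Cefinase disk.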

[2] = test system: Bacteroides thetaiotaomicron; assay: Antimicrobial activity against beta lactamase-positive Bacteroides thetaiotaomicron isolated from intra-abdominal infection and pelvic inflammatory disease patients after 48 hrs by agar dilution method; method in brief: as §1
[3] = test system: Bacteroides fragilis; assay: Antimicrobial activity against beta lactamase-positive Bacteroides fragilis isolated from intra-abdominal infection and pelvic inflammatory disease patients after 48 hrs by time kill analysis
Method in brief: (§2)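 The MIC was read by inspecting macrodilution time-kill tubes. Vials held prereduced brucella broth with 5% laked horse blood cells, hemin 5 μg/ml and vitamin K1 1 μg/ml. Final inoculum was 10^6–10^7 CFU/ml, prepared inside the anaerobe chamber. Vials were incubated 48 h at 35°C in a shaking water bath.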

[4] = test system: Prevotella intermedia; assay: Antimicrobial activity against beta lactamase-positive Prevotella intermedia isolated from intra-abdominal infection and pelvic inflammatory disease patients after 48 hrs by time kill analysis; method in brief: as §2
[5] = test system: Finegoldia magna; assay: Antimicrobial activity against beta lactamase-positive Finegoldia magna isolated from intra-abdominal infection and pelvic inflammatory disease patients after 48 hrs by time kill analysis; method in brief: as §2
[6] = test system: Clostridium perfringens; assay: Antimicrobial activity against Clostridium perfringens isolated from intra-abdominal infection and pelvic inflammatory disease patients after 48 hrs by time kill analysis
Method in brief: (§3)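 Macrodilution in prereduced brucella broth with 5% laked horse blood cells, 5 μg/ml hemin and 1 μg/ml vitamin K1. Final inoculum 10^6 to 10^7 CFU/ml, prepared inside the anaerobe chamber. Vials incubated 48 h at 35°C in a shaking water bath. MIC read by inspecting the time-kill tubes, alongside an antibiotic-free growth control.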

[7] = test system: Clostridioides difficile; assay: Antimicrobial activity against Clostridium difficile isolated from intra-abdominal infection and pelvic inflammatory disease patients after 48 hrs by time kill analysis; method in brief: as §3
[8] = test system: Bacteroides ovatus; assay: Antimicrobial activity against beta lactamase-positive Bacteroides ovatus isolated from intra-abdominal infection and pelvic inflammatory disease patients after 48 hrs by agar dilution method; method in brief: as §1
[9] = test system: Phocaeicola vulgatus; assay: Antimicrobial activity against beta lactamase-positive Bacteroides vulgatus isolated from intra-abdominal infection and pelvic inflammatory disease patients after 48 hrs by agar dilution method; method in brief: as §1
[10] = test system: Parabacteroides distasonis; assay: Antimicrobial activity against beta lactamase-positive Bacteroides distasonis isolated from intra-abdominal infection and pelvic inflammatory disease patients after 48 hrs by agar dilution method; method in brief: as §1
[11] = test system: Prevotella bivia; assay: Antimicrobial activity against beta lactamase-positive Prevotella bivia isolated from intra-abdominal infection and pelvic inflammatory disease patients after 48 hrs by agar dilution method; method in brief: as §1
[12] = test system: Prevotella disiens; assay: Antimicrobial activity against beta lactamase-positive Prevotella disiens isolated from intra-abdominal infection and pelvic inflammatory disease patients after 48 hrs by agar dilution method; method in brief: as §1
[13] = test system: Prevotella intermedia; assay: Antimicrobial activity against beta lactamase-positive Prevotella intermedia isolated from intra-abdominal infection and pelvic inflammatory disease patients after 48 hrs by agar dilution method; method in brief: as §1
[14] = test system: Prevotella nigrescens; assay: Antimicrobial activity against beta lactamase-positive Prevotella nigrescens isolated from intra-abdominal infection and pelvic inflammatory disease patients after 48 hrs by agar dilution method; method in brief: as §1
[15] = test system: Prevotella melaninogenica; assay: Antimicrobial activity against beta lactamase-positive Prevotella melaninogenica isolated from intra-abdominal infection and pelvic inflammatory disease patients after 48 hrs by agar dilution method; method in brief: as §1
[16] = test system: Prevotella denticola; assay: Antimicrobial activity against beta lactamase-positive Prevotella denticola isolated from intra-abdominal infection and pelvic inflammatory disease patients after 48 hrs by agar dilution method; method in brief: as §1
[17] = test system: Prevotella corporis; assay: Antimicrobial activity against beta lactamase-positive Prevotella corporis isolated from intra-abdominal infection and pelvic inflammatory disease patients after 48 hrs by agar dilution method; method in brief: as §1
[18] = test system: Prevotella buccae; assay: Antimicrobial activity against beta lactamase-positive Prevotella buccae isolated from intra-abdominal infection and pelvic inflammatory disease patients after 48 hrs by agar dilution method; settings: Segatella buccae; method in brief: as §1
[19] = test system: Porphyromonas asaccharolytica; assay: Antimicrobial activity against Porphyromonas asaccharolyticus isolated from intra-abdominal infection and pelvic inflammatory disease patients after 48 hrs by agar dilution method; method in brief: as §1
[20] = test system: Porphyromonas gingivalis; assay: Antimicrobial activity against Porphyromonas gingivalis isolated from intra-abdominal infection and pelvic inflammatory disease patients after 48 hrs by agar dilution method; method in brief: as §1
[21] = test system: Porphyromonas levii; assay: Antimicrobial activity against Porphyromonas levii isolated from intra-abdominal infection and pelvic inflammatory disease patients after 48 hrs by agar dilution method; method in brief: as §1
[22] = test system: Fusobacterium nucleatum; assay: Antimicrobial activity against beta lactamase-positive Fusobacterium nucleatum isolated from intra-abdominal infection and pelvic inflammatory disease patients after 48 hrs by agar dilution method; method in brief: as §1
[23] = test system: Fusobacterium necrophorum; assay: Antimicrobial activity against Fusobacterium necrophorum isolated from intra-abdominal infection and pelvic inflammatory disease patients after 48 hrs by agar dilution method; method in brief: as §1
[24] = test system: Fusobacterium varium; assay: Antimicrobial activity against Fusobacterium varium isolated from intra-abdominal infection and pelvic inflammatory disease patients after 48 hrs by agar dilution method; method in brief: as §1
[25] = test system: Fusobacterium mortiferum; assay: Antimicrobial activity against beta lactamase-positive Fusobacterium mortiferum isolated from intra-abdominal infection and pelvic inflammatory disease patients after 48 hrs by agar dilution method; method in brief: as §1
[26] = test system: Finegoldia magna; assay: Antimicrobial activity against Finegoldia magna isolated from intra-abdominal infection and pelvic inflammatory disease patients after 48 hrs by agar dilution method; method in brief: as §1
[27] = test system: Parvimonas micra; assay: Antimicrobial activity against Micromonas micros isolated from intra-abdominal infection and pelvic inflammatory disease patients after 48 hrs by agar dilution method; method in brief: as §1
[28] = test system: Peptostreptococcus anaerobius; assay: Antimicrobial activity against Peptostreptococcus anaerobius isolated from intra-abdominal infection and pelvic inflammatory disease patients after 48 hrs by agar dilution method; method in brief: as §1
[29] = test system: Anaerococcus prevotii; assay: Antimicrobial activity against Anaerococcus prevotii isolated from intra-abdominal infection and pelvic inflammatory disease patients after 48 hrs by agar dilution method; method in brief: as §1
[30] = test system: Anaerococcus tetradius; assay: Antimicrobial activity against Anaerococcus tetradius isolated from intra-abdominal infection and pelvic inflammatory disease patients after 48 hrs by agar dilution method; method in brief: as §1
[31] = test system: Peptoniphilus asaccharolyticus; assay: Antimicrobial activity against Peptoniphilus asaccharolyticus isolated from intra-abdominal infection and pelvic inflammatory disease patients after 48 hrs by agar dilution method; method in brief: as §1
[32] = test system: Clostridium perfringens; assay: Antimicrobial activity against Clostridium perfringens isolated from intra-abdominal infection and pelvic inflammatory disease patients after 48 hrs by agar dilution method
Method in brief: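 CLSI agar dilution on brucella blood agar supplemented with laked sheep blood, hemin and vitamin K. Inoculum about 1 × 10^5 CFU/spot, applied by Steers replicator. Plates incubated 48 h at 35°C in an anaerobic glove box. MIC is the concentration giving marked growth reduction versus the anaerobic control plate. Standard QC strains included in each run.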

[33] = test system: Clostridioides difficile; assay: Antimicrobial activity against Clostridium difficile isolated from intra-abdominal infection and pelvic inflammatory disease patients after 48 hrs by agar dilution method; method in brief: as §1
[34] = test system: [Clostridium] innocuum; assay: Antimicrobial activity against Clostridium innocuum isolated from intra-abdominal infection and pelvic inflammatory disease patients after 48 hrs by agar dilution method; method in brief: as §1
[35] = test system: Thomasclavelia ramosa; assay: Antimicrobial activity against Clostridium ramosum isolated from intra-abdominal infection and pelvic inflammatory disease patients after 48 hrs by agar dilution method; method in brief: as §1
[36] = test system: Paraclostridium bifermentans; assay: Antimicrobial activity against Clostridium bifermentans isolated from intra-abdominal infection and pelvic inflammatory disease patients after 48 hrs by agar dilution method; method in brief: as §1
[37] = test system: Enterocloster clostridioformis; assay: Antimicrobial activity against Clostridium clostridioforme isolated from intra-abdominal infection and pelvic inflammatory disease patients after 48 hrs by agar dilution method; method in brief: as §1
[38] = test system: Paeniclostridium sordellii; assay: Antimicrobial activity against Clostridium sordellii isolated from intra-abdominal infection and pelvic inflammatory disease patients after 48 hrs by agar dilution method; settings: Paraclostridium sordellii; method in brief: as §1
[39] = test system: Clostridium paraputrificum; assay: Antimicrobial activity against Clostridium paraputrificum isolated from intra-abdominal infection and pelvic inflammatory disease patients after 48 hrs by agar dilution method; method in brief: as §1
[40] = test system: Clostridium cadaveris; assay: Antimicrobial activity against Clostridium cadaveris isolated from intra-abdominal infection and pelvic inflammatory disease patients after 48 hrs by agar dilution method; method in brief: as §1

CCC[C@@H]1C[C@@H](C(=O)N[C@@H]([C@H]2O[C@H](SC)[C@H](O)[C@@H](O)[C@H]2O)[C@H](C)Cl)N(C)C1 [CLINDAMYCIN]
1 µg/mL: MIC50 [1] | MIC50 [32] | MIC50 [34] | MIC [38]
2 µg/mL: MIC50 [8] | MIC50 [26] | MIC90 [32]
16 µg/mL: MIC90 [24]
4 µg/mL: MIC90 [1] | MIC50 [2] | MIC50 [10] | MIC50 [24] | MIC50 [35]
0.5 µg/mL: MIC [3] | MIC90 [9] | MIC90 [27] | MIC [30] | MIC50 [30]
0.06 µg/mL: MIC50 [23] | MIC [25] | MIC50 [25] | MIC50 [31] | MIC [36] | MIC [37]
> 16 µg/mL: MIC90 [8] | MIC90 [10] | MIC90 [11] | MIC90 [26] | MIC90 [31] | MIC90 [33]
0.016 µg/mL: MIC [4]
8 µg/mL: MIC90 [2] | MIC [7] | MIC50 [33] | MIC [39]
0.25 µg/mL: MIC [5] | MIC90 [23] | MIC90 [25] | MIC50 [27] | MIC90 [28]
0.03 µg/mL: MIC50 [9] | MIC50 [11] | MIC90 [12] | MIC90 [13] | MIC50 [15] | MIC50 [16] | MIC90 [16] | MIC90 [17] | MIC90 [18] | MIC [28] | MIC50 [28] | MIC [40]
≤ 0.016 µg/mL: MIC50 [12] | MIC50 [13] | MIC50 [14] | MIC90 [14] | MIC90 [15] | MIC [17] | MIC50 [17] | MIC [18] | MIC50 [18] | MIC [19] | MIC [20] | MIC [21]
0.125 µg/mL: MIC [6] | MIC90 [22] | MIC [29]
